Measurements from different studies.
Compare with care: the assays were run in different laboratories.
Si: Sucrase-isomaltase, intestinal (Si, Rattus norvegicus, UniProt P23739)
MAPK14: Mitogen-activated protein kinase 14 (MAPK14, Homo sapiens, UniProt Q16539)
Dihydrofolate reductase: Dihydrofolate reductase (Bos taurus, UniProt P00376)
HTR1A: 5-hydroxytryptamine receptor 1A (HTR1A, Homo sapiens, UniProt P08908)

COc1cc(C=O)ccc1O — IC50 (Si; enzyme activity, inhibitor, absorbance): 1350 µM
Fc1ccc(Cc2[nH]nc(-c3ccccn3)c2-c2ccnc3ccccc23)cc1 — IC50 (MAPK14; enzyme activity, inhibitor, ADP detection): 3.5 µM
N=c1sc(C(=O)c2ccc(Nc3cnccn3)cc2)nn1-c1ccccc1 — IC50 (Dihydrofolate reductase; enzyme activity, inhibitor): 6.49 µM
NC/C(=C\F)COc1cccc(Cn2c(=S)[nH]c(=O)c3[nH]cnc32)c1 — IC50 (Amine oxidase [copper-containing] 3 (Rattus norvegicus, UniProt O08590); enzyme activity, inhibitor): 0.005 µM
COc1cc(C(=O)O)ccc1O — IC50 (Si; enzyme activity, inhibitor, absorbance): 1650 µM
N=c1sc(C(=O)c2ccc(Nc3cnccn3)cc2)nn1-c1ccc([N+](=O)[O-])cc1 — IC50 (Dihydrofolate reductase; enzyme activity, inhibitor): 4.48 µM
CN1CCC(CNc2ccc3ncc(-c4cccc(OC(F)(F)F)c4)n3n2)CC1 — IC50 (HTR1A; cAMP, agonist): 7.13 µM
COc1ccccc1N1CCN(CC(C(=O)NC(C)(C)C)c2ccccc2)CC1 (stereo not drawn) — IC50 (HTR1A; cAMP, antagonist, TR-FRET): 0.376 µM
c1ccc(-c2occc2-c2ccnc3ccccc23)nc1 — IC50 (MAPK14; enzyme activity, inhibitor, ADP detection): > 30 µM
CNCc1cc(-c2cc(O)ccc2OC(F)(F)F)ccc1F — IC50 (Estrogen receptor (ESR1, Homo sapiens, UniProt P03372, Y537S); coactivator recruitment, TR-FRET): ~18 µM
c1ccc(Cn2cc(-c3ccnc4ccccc34)c(-c3ccccn3)n2)cc1 — IC50 (MAPK14; enzyme activity, inhibitor, ADP detection): 3 µM
COc1ccc(N2N=C(C(C)=O)SC2=C(C#N)C(=O)c2ccc(Nc3cnccn3)cc2)cc1 — IC50 (Dihydrofolate reductase; enzyme activity, inhibitor): 3.82 µM
